Compound activity from PubChem BioAssay.
EWS-Fli inh: blocks EWS/Fli oncoprotein-driven transcription. A673 NR0B1-luciferase reporter, viability-normalised. inhibition, % at 12.6 µM. 350,000 compounds, 0.67% hits. AID 651661;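 active = mean inhibition of at least 50% after viability correction, with every replicate also passing that limit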;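 note: firefly luciferase signal divided by Alamar Blue viability fluorescence both relative to DMSO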
PGC1a acetyl inh: lowers PGC1a acetylation signal in U2OS cells | AlphaScreen anti-acetyl-lysine; with virally co-expressed GCN5 acetyltransferase | inhibition, % at 15.6 µM | 350,000 compounds, 0.17% hits | AID 651687;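 active = every replicate shows inhibition of at least 40%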;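 note: 0% = neutral control wells and 100% = positive control wells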
FN deposit inh: fibronectin deposition inhibition; inhibition, % at 12.6 µM; AH1F fibroblasts, Alexa488-fibronectin deposition fluorescence, overnight; 350,000 compounds, 0.086% hits;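 active = mean inhibition across replicates of 30% or more, regardless of how many single replicates reach that level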;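 note: positive control wells lacked labelled fibronectin entirely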
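Assay system: AH1F fibroblast monolayer, labelled fibronectin deposition. Amount: 10000 cells per well. Also added: labelled fibronectin 24 nM. Compound: single-point pinned compound. Incubation: cell attachment 1 h, compound and FN exposure overnight. Detection: fluorescence after three HBSS washes, excitation 485 nm, emission 525 nm. Read-out: inhibition of fibronectin deposition signal.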
CFTR F508del cor: CFTR F508del correction in bronchial cells. CFBE cells, YFP halide quenching; stimulated with forskolin plus potentiator P3; % fluorescence drop versus neutral controls. activity (quench increase), % at 7.58 µM. 350,000 compounds, 0.36% hits. AID 720511;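 active = mean added fluorescence quench of at least 8% versus neutral control, with both replicates also reaching 8%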;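 note: cells transiently co-express mutant CFTR-F508del with the halide-sensitive YFP; corrector assay measuring rescue of mutant channel to the surface after 24 h compound exposure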
PAX8 reporter: inhibitors of PAX8 transcriptional activity in RMG-I cells; RMG-I TPO-luciferase reporter, SteadyGlo, 24 h; inhibition, % at 12.6 µM; 360,000 compounds, 1.2% hits; AID 652154;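 active = mean replicate inhibition at least 60% with every replicate also reaching 60%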;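 note: luciferase light reporting Pax8 driven TPO promoter activity; plate controls were median of neutral control wells for no effect and mitoxantrone controls for full effect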
Env fusion inh: inhibitors of HIV Env-mediated cell fusion. HeLa-JRFL Env/CEM21 cell fusion, luciferase. inhibition, % at 12.3 µM. 360,000 compounds, 1.1% hits. AID 651610;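 active = mean replicate inhibition score of at least 50 and every replicate individually at or above 50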;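 note: 0% = plate neutral controls and 100% = maraviroc near 300 nM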
Active calls of the source: *; ? = inconclusive; . = not tested or not shown; [ ] = another dose, or the depositor's remark. Sampled rows, rich in hits. Any-hit rate of the full collection: about 2.3%.

SMILES	EWS-Fli inh	PGC1a acetyl inh	FN deposit inh	CFTR F508del cor	PAX8 reporter	Env fusion inh
COc1ccc(NC(=O)N(C)C[C@@H]2OCCCC[C@H](C)Oc3ccc(NC(=O)CCCN(C)C)cc3C(=O)N([C@@H](C)CO)C[C@H]2C)cc1	-6	-5	.	-1	-20	14[16.7 µM]
COc1ccc(S(=O)(=O)N(C)C[C@H]2Oc3cc(Br)ccc3S(=O)(=O)N([C@H](C)CO)C[C@H]2C)cc1	9	4	2	-1	19	?
COc1ccc(NC(=O)C2=CC(c3cccs3)=NS(=O)(=O)N2C)cc1	1	6	-4	-4	25	89*
C[C@H](CO)N1C[C@H](C)[C@H](CN(C)C(=O)Nc2ccc(F)cc2)Oc2ncc(-c3ccc(C#N)cc3)cc2C1=O	-6	-17	-5	0	.	-11[16.7 µM]
COc1ccccc1C(=O)Nc1ccc2c(c1)nc(CCNC(=O)c1ccccc1)n2C	65*	-35	1	-1	-4	-8
C[C@H]1CN(C)C(=O)Cc2cc(N(C)C)ccc2O[C@H]1CN(C)S(C)(=O)=O	.	.	0	.	.	.
CCN1C(=O)CCCc2ccccc21	-4	68*	.	-3	2	-8
CCC(=O)Nc1ccc2c(c1)OC[C@H](C)N(CC1CC1)C[C@H](C)[C@@H](OC)CN(C)C2=O	.	10	6	1	.	.
CCCC(=O)Nc1ccc2c(c1)C(=O)N(C)C[C@@H](OC)[C@H](C)CN(Cc1ccc(-c3ccccn3)cc1)[C@H](C)CO2	3	0	1	2	76*	.
CNC[C@@H]1OCCCC[C@H](C)Oc2ccc(NS(=O)(=O)c3ccc(OC)cc3)cc2C(=O)N([C@H](C)CO)C[C@@H]1C	0	-3	.	1	-28	1[16.7 µM]
NC(=O)C1CCN(C(=O)c2cccc3ccccc23)CC1	16	11	2	0	5	-1
NC(=O)c1sc2nc3c(c(-c4cccs4)c2c1N)CCCCC3	.	?	9	.	.	126*
O=C(N[C@H]1CC[C@@H](CCNS(=O)(=O)c2cccc(Cl)c2)O[C@H]1CO)c1ccncc1	1	-9	-5	2	1	-6[16.7 µM]
CS(=O)(=O)Nc1ccc2c(c1)[C@H]1C[C@H](CC(=O)O)O[C@@H](CO)[C@H]1O2	.	1	-35	2	0	.
CO[C@@H]1CN(C)C(=O)c2cc(NC(=O)c3cnccn3)ccc2OC[C@@H](C)N(CCc2ccccc2)C[C@H]1C	5	2	0	-1	-10	.
CCCNC(=O)N(C)C[C@H]1Oc2ncc(C3=CCCCC3)cc2C(=O)N([C@H](C)CO)C[C@H]1C	-3	-4	.	-3	.	5[16.7 µM]
CCCN(C)C[C@H]1Oc2cc(C3=CCCC3)ccc2S(=O)(=O)N([C@H](C)CO)C[C@@H]1C	14	-8	.	0	.	1[16.7 µM]
O=C(NCC1CC1)Nc1ccccc1F	-33	83*	0	1	-30	-20
O=C(C[n+]1cccc(CNC(=O)c2ccc(OC(F)F)cc2)c1)Nc1ccc(SC(F)F)cc1	.	8	-11	.	67*	5
CCOc1ccc(NC(=O)Nc2cc(OCC(F)(F)F)cc(OCC(F)(F)F)c2)cc1	17	.	-8	0	87*	?
Clc1ccc(-n2ncc3c(N4CCCCCC4)ncnc32)cc1	80*	-8	5	-1	-7	-65
C[C@@H]1CN([C@@H](C)CO)C(=O)Cc2cc(NS(=O)(=O)c3ccccc3)ccc2O[C@@H]1CN(C)C(=O)Nc1cccc2ccccc12	6	0	.	-3	73*	-5[16.7 µM]
Cn1c(CCN2CCN(c3ccccn3)CC2)nc2cc(NC(=O)COc3ccccc3)ccc21	.	6	-3	-1	66*	7
COC(=O)COc1ccc(/C=N/NC(=O)c2ccc(N(Cc3ccccc3)S(C)(=O)=O)cc2)cc1	36	.	-5	-1	62*	4
Cc1ccc(S(=O)(=O)N(C)C[C@@H]2Oc3c(NC(=O)Nc4cccc5ccccc45)cccc3C(=O)N([C@@H](C)CO)C[C@H]2C)cc1	17	-6	2	2	.	.
SMILES	EWS-Fli inh	PGC1a acetyl inh	FN deposit inh	CFTR F508del cor	PAX8 reporter	Env fusion inh
C[C@@H]1CN([C@@H](C)CO)S(=O)(=O)c2ccc(-c3ccc(C(=O)N(C)C)cc3)cc2O[C@H]1CN(C)C(=O)C1CC1	-3	-25	.	-1	.	-10[16.7 µM]
COc1ccc(-c2cc3nc(C)c(CCC(=O)NCc4ccco4)c(C)n3n2)c(OC)c1	.	-12	-5	.	.	-45
COC(=O)[C@@H]1[C@@H](CO)[C@@H]2Cn3c(ccc(C4=CCCC4)c3=O)[C@@H]2N1C(=O)C1CCC1	0	.	.	-1	.	.
O=C(COC(=O)/C=C/c1ccccc1Cl)NC(=O)Cc1ccccc1	3	-9	-7	.	-10	-7
NC(=O)[C@H]1[C@@H]2C(=O)O[C@@H](c3ccccc3)[C@@H](c3ccccc3)N2[C@@H](c2ccccc2OCCO)[C@]12C(=O)Nc1ccc(C#CC3(O)CCCCCC3)cc12	33	-16	.	1	103*	-37[16.7 µM]
c1ccc(N2CCN(c3ccccc3)C2c2ccncc2)cc1	15	91*	.	-1	.	.
COc1ccc(C2CC(c3ccc(Br)cc3)=NN2C(=S)Nc2ccccc2)cc1 (stereo unspecified)	-58	-10	-3	-2	123*	2
O=C(CN1CCN(Cc2ccc(Cl)cc2)C1=O)NCCCN1CCN(c2ccc(F)cc2)CC1	.	6	-1	.	.	68*
CCN(C[C@H]1N[C@@](CC)(C(=O)OC)[C@H]2C(=O)N(Cc3ccccc3)C(=O)[C@@H]12)S(=O)(=O)c1ccc(OC)cc1	3	-11	3	-1	-6	78*
Cc1ccc(NC(=O)CSc2n[nH]c(-c3ccncc3)n2)c(C)c1	4	-11	1	-2	-5	2
CCCC(=O)Nc1ccc2c(c1)OC[C@H](C)N(C(=O)CN(C)C)C[C@H](C)[C@H](OC)CN(C)C2=O	-3	30	1	-2	-7	?
CC(=O)c1ccc(NC(=O)c2cnn3ccccc23)cc1	69*	.	1	-5	34	45
Cc1ccc(S(=O)(=O)NC(C)(C)CSc2nnc(Nc3ccccc3)s2)cc1	.	-25	0	.	.	58*
COc1ccc(NC(=O)c2cc(C)nc3ccccc23)cc1S(=O)(=O)N1CCOCC1	-4	-8	6	3	-12	-3
